Screening data: PubChem, The Scripps Research Institute Molecular Screening Center
In the library only some 3% were active in any assay of this set; here they are far more common.
HTR1E antagonist – 5-HT1E receptor antagonists, primary screen, cell-based, HTS | 5-hydroxytryptamine receptor 1E (Homo sapiens), P28566 | CHO 5-HT1E Ga15 NFAT-bla reporter, FRET, antagonist | inhibition, % at 6 µM | actives 0.99% (n = 65,000);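 active = inhibition above a set limit, the mean inhibition across every tested compound plus 3 SD, cut at about 29% in these data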;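 also: signal is the 460 over 535 nm emission ratio of beta-lactamase substrate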
5HT1E ag – 5-HT1E receptor agonists, primary screen, cell-based, HTS. actives 0.69% (n = 65,000). activation, % at 6 µM. 5-hydroxytryptamine receptor 1E (Homo sapiens), P28566. CHO 5-HT1E Ga15 NFAT-bla reporter, FRET; 0% DMSO wells, 100% control agonist wells. AID 574, 2007;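 active = activation above a set limit, the screen-wide mean activation plus 3 SD, cut at about 8.5% in these data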
HTR1A agonist – human 5-HT1a receptor agonists, primary screen, cell-based, CHO, Ga15 NFAT-bla reporter | activation, % at 10 µM | actives 0.56% (n = 65,000) | CHO 5-HT1a Ga15 NFAT-bla reporter, FRET ratio; 0% basal, 100% maximal reference agonist;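 active = activation above the screen-wide mean activation plus 3 SD, cut at about 19% in these data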
S1P1 ag pot – S1P1 agonists and agonism potentiators, primary screen, cell-based, primary and confirmation screens, CRE-bla reporter; Sphingosine 1-phosphate receptor 1 (Homo sapiens), P21453; S1P1 CRE-bla cells, forskolin, beta-lactamase FRET, potentiator mode; S1P1 agonist co-added at EC20, 2 nM; 100% = saturating reference agonist, 0% = basal; activation, % at 9.5 µM; actives 0.57% (n = 56,000); AID 449, 2006;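 active = activation above a cutoff set at the mean activation of all tested compounds plus 3 SD, cut at about 54% in these data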;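 also: forskolin at 4 µM as EC80 and the EC20 agonist is SEW2871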
S1P3 agonist – human S1P3 receptor agonists, primary screen, cell-based, primary and confirmation, NFAT-BLA reporter. Sphingosine 1-phosphate receptor 3 (Homo sapiens), Q99500. S1P3 NFAT-BLA reporter cells, agonism, FRET ratio; relative to 1 µM S1P, basal subtracted. activation, % at 4.5 µM. actives 0.1% (n = 60,000). AID 373, 2006;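 active = activation above the screen-wide mean plus 3 SD, cut at about 4.5% in these data, passing the limit was not always enough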
Target sequence (Q99500 whole entry, looked up): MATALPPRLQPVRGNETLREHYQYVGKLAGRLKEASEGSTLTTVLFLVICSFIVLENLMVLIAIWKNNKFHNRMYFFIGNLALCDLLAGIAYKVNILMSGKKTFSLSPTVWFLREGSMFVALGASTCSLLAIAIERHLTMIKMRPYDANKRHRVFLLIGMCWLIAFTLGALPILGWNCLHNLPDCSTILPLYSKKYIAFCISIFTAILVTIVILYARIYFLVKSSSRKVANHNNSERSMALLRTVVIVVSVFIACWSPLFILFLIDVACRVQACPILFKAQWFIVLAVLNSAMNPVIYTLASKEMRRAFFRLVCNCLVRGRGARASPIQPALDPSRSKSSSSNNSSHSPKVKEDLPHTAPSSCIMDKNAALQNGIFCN
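Assay system: stable CHO line with human S1P3, Gα16, NFAT-BLA reporter; Detection: FRET β-lactamase substrate fluorescence, excitation 405 nm, 460/535 nm emission ratio, background-subtracted; Read-out: percent activation versus median 1 µM S1P response, basal-subtracted, per plate; Incubation: cells plated overnight, compound 4 h 37 °C, substrate 2 h RT.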
5HT1a antag – human 5-HT1a receptor antagonists, primary screen, cell-based, CHO, Ga15 NFAT-bla reporter | AID 612, 2007 | actives 0.68% (n = 62,000) | CHO 5-HT1a Ga15 NFAT-bla reporter, antagonist mode | 5-hydroxytryptamine receptor 1A (Homo sapiens), P08908 | inhibition, % at 10 µM;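 active = inhibition above the mean of all tested compounds plus 3 SD, cut at about 43% in these data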;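 also: receptor stimulated by 5-CT agonist at 100 nM near EC80; beta-lactamase reporter measured by ratiometric fluorescence of a cleavable substrate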
Of the large screens only hits and unclear results are named; the others gave an inactive call.

COc1ccccc1NC(=O)CN(c1ccc(C)cc1)S(=O)(=O)c1c(C)n[nH]c1C	5HT1a antag 63
O=C(CN1C(=O)C2C3C=CC(C3)C2C1=O)NCc1ccc2c(c1)OCO2 (configuration not stated)	none
c1csc(-c2csc3nc(CN4CCOCC4)nc(NCc4ccc5c(c4)OCO5)c23)c1	5HT1a antag 51.6
Cc1cc(NC(=O)CCC(=O)N(c2ccc(F)cc2)C(C(=O)NC2CCCC2)c2ccncc2)no1 (configuration not stated)	none
COc1cccc(C2CC(=O)Nc3cc4c(cc32)OCCO4)c1OC(C)C (configuration not stated)	none
O=[n+]1c2c(n([O-])c3cc(F)c(F)cc31)CCCC2	none
CCCCCn1c(NCc2ccco2)nc2ccccc21	5HT1E ag 22.5
CCOc1ccc(Nc2cc(C)nc(-n3nc(C)cc3C)n2)cc1	HTR1E antagonist 80, 5HT1a antag 52
CN(C)/C=C1\C(=O)c2ccc(N(C)C)nc2CC1c1ccccc1 (configuration not stated)	5HT1E ag 25, HTR1A agonist 99
COc1ccc(OC)c(N2C(=O)CC(C(C)c3ccccc3)C2=O)c1 (configuration not stated)	none
Cc1cccc(N(CC(=O)NC2CCCCC2)C(=O)c2c(C)noc2C)c1	none (no result: S1P1 ag pot, S1P3 agonist)
CC(=O)c1cc2c(cc1NC(=O)CN1CCCCC1C)OCO2 (configuration not stated)	none (no result: S1P1 ag pot, S1P3 agonist)
CCOC(=O)c1cccc(NC(=O)CN(c2ccc(C)cc2)S(=O)(=O)c2c(C)n[nH]c2C)c1	none
O=S1(=O)C=C(Sc2nc3cc(Cl)ccc3o2)c2ccccc21	HTR1E antagonist 80, S1P1 ag pot 80, 5HT1a antag 94
COC(=O)c1cc(=O)n(C2CC2)c(=NC2CC2)s1	HTR1E antagonist 31.2 (no result: S1P1 ag pot, S1P3 agonist)
COc1ccc(-c2[nH]ncc2-c2ccc3c(c2)OCCO3)c(O)c1	S1P1 ag pot 91.2, 5HT1a antag 44.4
Cc1ccc2nc(C3CCN(C(=O)c4ccco4)CC3)[nH]c2c1	none
COc1ccc(OC)c(Nc2cc(-c3ccccc3)nc(N)n2)c1	HTR1E antagonist 70, 5HT1a antag 63
Cn1cc(/C=N/n2cnc3scc(-c4ccccc4)c3c2=O)c2ccccc21	HTR1E antagonist 30.3
CC1=C(C(=O)OCc2ccccc2)C(c2ccc(N3CCOCC3)cc2)NC(=O)N1 (configuration not stated)	none
O=C(CCCN1CC=C(n2c(=O)[nH]c3ccccc32)CC1)c1ccc(F)cc1	none (no result: 5HT1a antag)
N#Cc1nc(-c2ccc(OCc3ccccc3)cc2)oc1NCc1ccco1	none
CN(C)c1ccc(/C=N/n2ncc3ccccc32)cc1	HTR1A agonist 24.5 (no result: S1P1 ag pot, S1P3 agonist)
O=C(NCc1ccco1)c1ccccc1Nc1ccc(F)cc1	HTR1E antagonist 29 (no result: S1P1 ag pot, S1P3 agonist)
N=c1sccn1CC(=O)Nc1cccc(Oc2ccccc2)c1	5HT1a antag 46.2
CC(C)C(c1nnnn1Cc1cccs1)N1CCN(C2CCCC2)CC1 (configuration not stated)	HTR1A agonist 31
O=C(Nc1ccc(-c2noc(COc3ccccc3Cl)n2)cc1)c1ccco1	none (no result: S1P1 ag pot, S1P3 agonist)
CCCn1c(NC(=O)c2ccccc2)nc2ccccc21	none
COC(=O)c1ccc2[nH]c(C)c(CN3CCCC3)c(=O)c2c1	none (no result: S1P1 ag pot, S1P3 agonist)
Cc1ccc(-c2nc3ccccc3[nH]2)cc1NC(=O)c1ccco1	none
O=C(NCCCn1ccnc1)c1ccncc1	none
C=CCn1c(=O)c2ccccc2n2c(SCc3nc(N)nc(Nc4ccccc4C)n3)nnc12	HTR1E antagonist 30.4
Cc1ccc2nc(NC3=NCN(Cc4ccc5c(c4)OCO5)CN3)nc(C)c2c1	none
Cc1ccc(NC(=O)C2CCN(S(=O)(=O)c3cccc4cccnc34)CC2)nc1	none
CCN1C=C(C(=O)OC)C(c2cccc(C)c2)C(C(=O)OC)=C1	HTR1A agonist 20.4 (no result: S1P1 ag pot, S1P3 agonist)
O=C(O)C1CCCCC1C(=O)NCCc1ccncc1 (configuration not stated)	none
COc1ccc(CN2CCC(C(=O)N3CCN(c4ccccc4F)CC3)CC2)cc1OC	none
COCCNC(=O)c1c(N)n(CCC2=CCCCC2)c2nc3ccccc3nc12	HTR1A agonist 28.8 (no result: 5HT1a antag)
CCOC(=O)c1oc2ccccc2c1NC(=O)c1cc(OC)cc(OC)c1	5HT1E ag 112
Cc1ccc(Nc2nc(N)nc(CN3CCN(C)CC3)n2)cc1C	none
CCOCCCNC(=O)C(c1ccc(C)cc1)N(Cc1ccc2c(c1)OCO2)C(=O)CNC(C)=O (configuration not stated)	none (no result: S1P1 ag pot, S1P3 agonist)
COc1cccc(C(=O)OCn2nnc3ccccc3c2=O)c1OC	HTR1E antagonist 33.1
O=S(=O)(NCCc1ccncc1)c1ccc(S(=O)(=O)N2CCCCCC2)cc1	none
Cc1cccc(N2CC34C=CC(O3)C(C(=O)O)C4C2=O)c1 (configuration not stated)	none
CCCC(C)C(=O)Nc1ccc(C(N)=O)cc1 (configuration not stated)	none
Cc1ccc(-c2nnn(CC(=O)N(Cc3cccs3)C(C(=O)NC3CCCC3)c3ccco3)n2)o1 (configuration not stated)	none
COc1ccc(NC(=O)CSc2nccn2-c2ccccc2)c(OC)c1	5HT1E ag 21.9
O=C(NCC1CCCO1)C1C2C=CC3(CN(Cc4cccs4)C(=O)C13)O2 (configuration not stated)	5HT1E ag 29
CC(C)(CNC(=O)c1cc2ccccc2o1)N1CCOCC1	none
CCOc1ccc(C)cc1S(=O)(=O)NC1CCCCC1	none
O=C(Cn1cnc2c(oc3ccccc32)c1=O)NCCc1ccccc1	none (no result: S1P1 ag pot, S1P3 agonist)
COc1ccc(-c2cc(CCCC(=O)NCCc3ccc(OC)cc3OC)no2)cc1	5HT1E ag 12
c1coc(CNc2ncnc3c2oc2ccccc23)c1	none
COc1cccc(NC(=O)N(Cc2cc3cc(C)cc(C)c3[nH]c2=O)CC2COCCO2)c1 (configuration not stated)	none
COc1ccc(-n2ncc3c(N4CCC(C)CC4)ncnc32)cc1	none
O=c1c2ccccc2nc2n1CC/C2=C/N1CCN(c2cccc(C(F)(F)F)c2)CC1	5HT1E ag 39
O=C(COC(=O)CCC1CCCC1)Nc1ccc(Cl)cn1	5HT1E ag 59.0
CC(=O)NCc1cn2c(C)csc2n1	none
COC(=O)c1ccc(-c2sc3nc(N4CCOCC4)c4c(c3c2N)CCCC4)o1	HTR1A agonist 25.5 (no result: 5HT1a antag)
CCOC(=O)c1c(COc2ccccc2)oc2ccc(O)cc12	none
O=C(O)c1ccc(OCC(O)Cn2cnc3ccccc32)cc1 (configuration not stated)	5HT1E ag 9.3
CCOC(=O)c1ccc(NS(=O)(=O)c2cnc[nH]2)cc1	none
Cc1noc(C)c1S(=O)(=O)N(CC(=O)Nc1ccc2c(c1)OCO2)c1ccc(C(C)C)cc1	S1P1 ag pot 79
